This note sets out measurements from ChEMBL document CHEMBL1921795, “Discovery, synthesis, and structure-activity relationship development of a series of N-4-(2,5-dioxopyrrolidin-1-yl)phenylpicolinamides (VU0400195, ML182): characterization of a novel positive allosteric modulator of the metabotropic glutamate receptor 4 (mGlu(4)) with oral efficacy in an …” (J Med Chem, 2011).

The term EC50 denotes the concentration needed to bring the measured effect to its halfway point.

For assay [1], the target named is T1, Metabotropic glutamate receptor 4 (Homo sapiens, UniProt Q14833). The assay can be described thus: Positive allosteric modulation of human mGlu4 receptor expressed in CHO cells coexpressing Gqi5 assessed as potentiation of glutamate-induced calcium mobilization relative to (-)-PHCCC. Type of assay: functional, cell-based. The procedure, abridged:
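CHO cells stably expressing human mGlu4 with chimeric Gqi5, plated overnight, loaded 45 min at 37 °C with 1 µM Fluo-4 AM. Compound (10-point, 1:3 dilutions) was added about 2.5 min before an EC20 glutamate, then EC80 glutamate 2 min later. Ca2+ fluorescence read at 470/540 nm. Four-parameter logistic fit.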
A general note: Calcium assays in cells follow changes in intracellular calcium, usually with a dye or a luminescent sensor.

Assay [2] concerns the target Metabotropic glutamate receptor 4 (Rattus norvegicus) (UniProt P31423). The assay can be described thus: Positive allosteric modulation of rat mGlu4 receptor assessed as potentiation of glutamate-induced thallium flux relative to (-)-PHCCC. On the set-up: concentration or dose not given beside the values.
Assay [3] shares this target. Briefly: Positive allosteric modulator activity at rat mGlu4 receptor by thallium flux assay at 30 uM relative to glutamate.
Assay [4] addresses T1, Metabotropic glutamate receptor 4. The assay can be described thus: Positive allosteric modulator activity at human mGlu4 receptor expressed in CHO cells expressing Gqi5 by calcium mobilization assay.
In assay [5] the target is Metabotropic glutamate receptor 4 (Rattus norvegicus, UniProt P31423). The assay can be described thus: Positive allosteric modulator activity at rat mGlu4 receptor by thallium flux assay.
Chain of Metabotropic glutamate receptor 4 (Rattus norvegicus, UniProt P31423) (P31423 whole entry): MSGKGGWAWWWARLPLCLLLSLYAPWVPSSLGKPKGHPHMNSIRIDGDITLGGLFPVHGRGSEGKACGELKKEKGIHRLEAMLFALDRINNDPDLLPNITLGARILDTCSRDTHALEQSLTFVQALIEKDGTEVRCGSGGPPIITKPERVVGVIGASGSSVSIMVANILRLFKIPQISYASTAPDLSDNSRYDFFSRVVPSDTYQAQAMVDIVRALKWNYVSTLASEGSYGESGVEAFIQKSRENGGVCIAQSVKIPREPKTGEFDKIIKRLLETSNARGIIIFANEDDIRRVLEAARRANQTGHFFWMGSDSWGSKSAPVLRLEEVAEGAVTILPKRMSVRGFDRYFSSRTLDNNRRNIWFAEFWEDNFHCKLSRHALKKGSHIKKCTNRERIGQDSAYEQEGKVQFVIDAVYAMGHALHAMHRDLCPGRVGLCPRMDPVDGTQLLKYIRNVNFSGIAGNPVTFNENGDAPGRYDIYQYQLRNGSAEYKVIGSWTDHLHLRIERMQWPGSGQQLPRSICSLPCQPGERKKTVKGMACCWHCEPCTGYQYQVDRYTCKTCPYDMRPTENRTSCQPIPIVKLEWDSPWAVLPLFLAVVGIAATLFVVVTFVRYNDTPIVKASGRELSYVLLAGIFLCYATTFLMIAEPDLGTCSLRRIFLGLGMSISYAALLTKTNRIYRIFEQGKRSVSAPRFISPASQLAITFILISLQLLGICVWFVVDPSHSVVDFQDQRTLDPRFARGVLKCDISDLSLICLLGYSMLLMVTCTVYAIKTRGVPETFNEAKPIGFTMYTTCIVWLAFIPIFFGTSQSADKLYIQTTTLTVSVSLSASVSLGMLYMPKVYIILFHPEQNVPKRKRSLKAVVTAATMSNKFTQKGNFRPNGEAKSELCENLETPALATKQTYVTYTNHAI

Chain of Metabotropic glutamate receptor 4 (Rattus norvegicus) (P31423 whole entry): as above
T1 sequence (Q14833 whole entry): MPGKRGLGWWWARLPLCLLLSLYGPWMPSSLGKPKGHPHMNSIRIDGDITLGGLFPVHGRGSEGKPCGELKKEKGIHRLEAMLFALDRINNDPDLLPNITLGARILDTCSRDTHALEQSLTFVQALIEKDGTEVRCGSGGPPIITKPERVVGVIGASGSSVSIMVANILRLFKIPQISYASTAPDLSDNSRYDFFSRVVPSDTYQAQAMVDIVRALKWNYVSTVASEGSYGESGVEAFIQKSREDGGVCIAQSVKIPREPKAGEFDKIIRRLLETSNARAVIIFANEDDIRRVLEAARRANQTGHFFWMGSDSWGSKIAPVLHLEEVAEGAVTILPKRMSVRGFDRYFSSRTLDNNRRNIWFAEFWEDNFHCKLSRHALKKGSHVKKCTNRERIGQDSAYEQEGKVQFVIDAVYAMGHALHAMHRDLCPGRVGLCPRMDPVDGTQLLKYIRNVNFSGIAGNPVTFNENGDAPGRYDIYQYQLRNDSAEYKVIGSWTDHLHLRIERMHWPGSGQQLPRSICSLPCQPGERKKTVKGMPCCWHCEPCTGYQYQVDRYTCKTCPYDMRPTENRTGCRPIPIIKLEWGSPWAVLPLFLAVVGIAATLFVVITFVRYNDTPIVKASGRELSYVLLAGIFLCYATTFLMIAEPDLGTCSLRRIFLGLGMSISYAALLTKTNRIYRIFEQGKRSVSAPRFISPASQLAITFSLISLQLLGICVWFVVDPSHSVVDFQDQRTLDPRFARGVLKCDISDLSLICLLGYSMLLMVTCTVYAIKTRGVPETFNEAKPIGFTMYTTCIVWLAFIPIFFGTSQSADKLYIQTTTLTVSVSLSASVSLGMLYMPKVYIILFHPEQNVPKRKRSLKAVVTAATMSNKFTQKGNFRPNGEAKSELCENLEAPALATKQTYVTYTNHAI

As for `CC1(C)[C@@H]2C(=O)N(c3ccc(NC(=O)c4ccccn4)cc3Cl)C(=O)[C@@H]21`, the Activity in assay [1] was found to be 100%; in assay [2], 105%. The same compound gave a fold change (FC) in assay [3] of 5.5.

For `O=C(Nc1ccc(N2S(=O)(=O)c3ccccc3S2(=O)=O)cc1)C1CCCCC1`, the Activity in assay [1] came to 48.3%. In addition, the EC50 in assay [4] was 765 nM.

Turning to `O=C(Nc1ccc(N2C(=O)[C@H]3CCCC[C@H]3C2=O)c(Cl)c1)c1ccccn1`, the values for the Activity in assay [1] and in assay [2] were 107% and 129%, respectively. The same compound registered an EC50 in assay [5] of 645 nM. This compound also showed a fold change (FC) in assay [3] of 8.3.

`CC1(c2ccccc2)CC(=O)N(c2ccc(NC(=O)c3ccccn3)cc2Cl)C1=O` (racemic): the results for the Activity in assay [1] and in assay [2] were 124% and 131%, respectively. Moreover, the fold change (FC) in assay [3] stood at 16.7.

On to `O=C(Nc1ccc(N2C(=O)c3cccc(Cl)c3C2=O)c(Cl)c1)c1ccccn1`, for which the Activity turned out to be 130% in assay [1] and 137% in assay [2]. The compound further had an EC50 in assay [5] of 34.9 nM. In assay [3], this compound had a fold change (FC) of 83.

On to `O=C(Nc1ccc(N2C(=O)c3ccccc3C2=O)c(Cl)c1)c1ccccn1`, for which the Activity in assay [1] is 104%; in assay [2], 132%. The EC50 in assay [5] stood at 66.8 nM. The compound further gave a fold change (FC) in assay [3] of 23.6.

In the case of `O=C(Nc1ccc(N2S(=O)(=O)c3ccccc3S2(=O)=O)cc1)c1cccc(F)n1`, the Activity in assay [1] was determined as 76.7%. In addition, in assay [4], the EC50 came to 1800 nM.

`O=S1(=O)c2ccccc2S(=O)(=O)N1c1ccc(NC2(c3ccccn3)CC2)cc1`: the Activity in assay [1] came out at 62.7%. The EC50 in assay [4] was 6400 nM.

On to `O=S1(=O)c2ccccc2S(=O)(=O)N1c1ccc(NCc2ccccn2)cc1`, for which, in assay [1], the Activity stood at 110%. Further, in assay [4], the EC50 amounted to 1800 nM.

On to `O=C(Nc1ccc(N2S(=O)(=O)c3ccccc3S2(=O)=O)cc1)c1ccco1`, for which the Activity in assay [1] is 110%. Also, in assay [4], the EC50 amounted to 226 nM.

Turning to `O=C(Nc1ccc(N2S(=O)(=O)c3ccccc3S2(=O)=O)cc1)c1ccncc1`, the Activity in assay [1] worked out at 22.3%. Besides, the EC50 entry in assay [4] (cho) is on record as “Not Active”.

On to `O=C(Nc1ccc(N2C(=O)CCC2=O)c(Cl)c1)c1ccccn1`, for which the Activity in assay [1] is 74%. In addition, in assay [4], the EC50 was determined as 6200 nM.

For the compound `O=C(Nc1ccc(N2C(=O)[C@@H]3[C@H](C2=O)[C@@H]2CC[C@H]3O2)c(Cl)c1)c1ccccn1`, the Activity in assay [1] is 90%. The EC50 in assay [4] was determined as 1300 nM.

Regarding `O=C(Nc1ccccn1)c1ccc(N2S(=O)(=O)c3ccccc3S2(=O)=O)cc1`, in assay [1], the Activity worked out at 30.7%. Further, the EC50 result in assay [4] (cho) is recorded as “Not Active”.

Turning to `O=C(Nc1ccc(N2S(=O)(=O)c3ccccc3S2(=O)=O)cc1)c1cccnc1`, the Activity in assay [1] was found to be 27.7%. The EC50 entry in assay [4] (cho) was “Not Active”.

In the case of `O=C(Nc1ccc(N2S(=O)(=O)c3ccccc3S2(=O)=O)cc1)c1ccccc1`, in assay [1], the Activity was determined as 65%. Besides, in assay [4], the EC50 was found to be 402 nM.

With `COc1cccc(C(=O)Nc2ccc(N3S(=O)(=O)c4ccccc4S3(=O)=O)cc2)n1`, the Activity in assay [1] was 22%. Besides, in assay [4] (cho), the EC50 result is given as “Not Active”.

On to `CC1(C)CC(=O)N(c2ccc(NC(=O)c3ccccn3)cc2Cl)C1=O`, for which the Activity in assay [1] came out at 82%. In addition, the EC50 in assay [4] was determined as 1400 nM.

`O=C(Nc1ccc(N2S(=O)(=O)c3ccccc3S2(=O)=O)cc1F)c1ccccn1`: in assay [1], the Activity worked out at 67.7%. The EC50 in assay [4] is 1100 nM.

For `O=C(Nc1ccc(N2CCCS2(=O)=O)cc1)c1ccccn1`, in assay [1], the Activity worked out at 25%. Besides, in assay [4] (cho), the EC50 entry is “Not Active”.

On to `O=C(Nc1ccc(N2C(=O)[C@@H]3[C@H](C2=O)[C@H]2C=C[C@@H]3CC2)c(Cl)c1)c1ccccn1`, for which the Activity in assay [1] is 120%; in assay [2], 122%. The same compound came in with a fold change (FC) in assay [3] of 5.2.

On to `O=C(Nc1ccc(N2S(=O)(=O)c3ccccc3S2(=O)=O)cc1)c1cncs1`, for which the Activity in assay [1] came to 39.7%. Besides, in assay [4] (cho), the EC50 result was “Not Active”.
